High-throughput results: PubChem, The Scripps Research Institute Molecular Screening Center
In the library only some 1.9% were active in any assay of this set; here they are far more common.
MBD2 DNA inh – inhibitors of human MBD2 binding to methylated oligonucleotide; Q9UBB5; TR-FRET; inhibition, % at 4.4 µM; 370,000 tested, 0.31% active; AID 686964; in the data active means inhibition above about 13%
Rin1-Abl PPI inh – inhibitors of human Rin1-Abl protein interaction; P00519+Q13671; TR-FRET Rin1/Abl binding, biochemical; inhibition, % at 7.35 µM; 360,000 tested, 0.4% active; AID 588664; in the data active means inhibition above about 5%, passing the limit was not always enough
TDP2 inh – blocks human TDP2 phosphodiesterase activity. recombinant TDP2, T5PNP hydrolysis, p-nitrophenol absorbance 415 nm. inhibition, % at 12.8 µM. 370,000 tested, 0.34% active. AID 720702;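 active means inhibition above the mean of all tested compounds plus 3 SD, set per campaign, cut at about 25% in these data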;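 further: 0% = DMSO with enzyme and 100% = buffer with substrate but no TDP2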
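Material: recombinant human TDP2; quantity: TDP2 enzyme at 120 nM final; medium: Tris-HCl pH 7.5 with MgCl2; compound: single concentration, 12.8 µM nominal, with 1% DMSO; incubation: 2 h enzyme incubation at 37 °C; signal: epi absorbance; measure: percent inhibition; benchmarks: high control without enzyme, low control DMSO plus TDP2; repeats: singlicate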
LEDGF integ inh – blocks HIV-1 LEDGF/p75-dependent DNA integration; TR-FRET IN-LEDGF/p75 DNA integration, Eu/Cy5; inhibition, % at 3.7 µM; 370,000 tested, 0.64% active;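 active means inhibition above the screen-wide mean plus 3 SD, cut at about 13% in these data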;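 further: signal is the Cy5 over europium emission ratio at 671 and 618 nm; 0% = plate median of compound wells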
UHRF1 MBD2 ctr – UHRF1 methyl-DNA binding inhibition | 370,000 tested, 0.75% active | AID 687016 | Q96T88 | inhibition, % at 4.4 µM | UHRF1 binding to methylated oligo, TR-FRET; in the data active means inhibition above about 21%;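 further: UHRF1 SRA domain binding a hemimethylated CpG hairpin DNA probe; 0% = median of test compound wells and 100% = reference inhibitor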
Target sequence (Q96T88 whole entry, looked up, the tested form may be a part): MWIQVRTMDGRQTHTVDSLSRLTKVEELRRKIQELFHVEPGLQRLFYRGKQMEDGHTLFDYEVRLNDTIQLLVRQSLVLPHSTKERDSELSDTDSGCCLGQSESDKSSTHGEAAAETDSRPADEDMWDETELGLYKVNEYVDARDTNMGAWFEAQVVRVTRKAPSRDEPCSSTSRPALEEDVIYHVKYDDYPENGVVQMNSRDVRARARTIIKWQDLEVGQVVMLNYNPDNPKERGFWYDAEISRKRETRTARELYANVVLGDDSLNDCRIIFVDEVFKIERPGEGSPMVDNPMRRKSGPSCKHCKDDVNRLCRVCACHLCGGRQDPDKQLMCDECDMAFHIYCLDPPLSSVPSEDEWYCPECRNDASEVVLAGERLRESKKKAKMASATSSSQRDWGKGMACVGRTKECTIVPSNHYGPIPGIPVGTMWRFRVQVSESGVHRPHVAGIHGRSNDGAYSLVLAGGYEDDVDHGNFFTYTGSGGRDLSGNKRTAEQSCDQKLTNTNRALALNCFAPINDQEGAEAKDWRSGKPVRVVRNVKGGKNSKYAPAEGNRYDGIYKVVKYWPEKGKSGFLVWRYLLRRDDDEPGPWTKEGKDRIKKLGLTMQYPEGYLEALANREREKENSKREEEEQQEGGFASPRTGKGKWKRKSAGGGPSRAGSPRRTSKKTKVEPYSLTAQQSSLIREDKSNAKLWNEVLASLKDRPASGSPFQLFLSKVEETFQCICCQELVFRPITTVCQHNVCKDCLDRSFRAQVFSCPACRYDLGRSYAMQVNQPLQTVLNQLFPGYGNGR
UHRF1 ctr MBD2 – inhibits human UHRF1 binding to methylated oligonucleotide, MBD2 counter-screen; TR-FRET; 1,000 tested, 25% active; AID 720530; shares compounds with MBD2 DNA inh; inhibition, % at 4.4 µM; in the data active means inhibition above about 21%;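 further: UHRF1 SRA domain binding a labeled hemimethylated CpG hairpin DNA; 0% = vehicle only and 100% = reference inhibitor with vehicle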
MBD2 DBD conf – MBD2-DBD methyl-DNA binding inhibition, TR-FRET confirmation; shares compounds with MBD2 DNA inh; TR-FRET MBD2-DBD binding to methylated oligonucleotide; inhibition, % at 4.4 µM; 1,000 tested, 26% active
TDP2 confirm – confirmation of human TDP2 inhibitors; AID 743263; inhibition, % at 12.8 µM; shares compounds with TDP2 inh; 1,100 tested, 22% active; recombinant human TDP2, absorbance read-out; in the data active means inhibition above about 25%;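 further: 0% = vehicle with enzyme and 100% = no enzyme buffer only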
IN multimer up – counter-screen for LEDGF/p75 integration inhibitors: HIV-1 integrase multimerization activators | shares compounds with LEDGF integ inh | TR-FRET HIV-1 integrase multimerization, biochemical | activation, % at 7.7 µM | 2,000 tested, 17% active; in the data active means activation above about 8.9%
TRFRET interf – TR-FRET optical interference, LEDGF/p75 integration counter-screen; shares compounds with LEDGF integ inh; TR-FRET optical interference counterscreen, HIV-1 IN multimerization; inhibition, % at 7.7 µM; 2,000 tested, under 10 active;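 active means inhibition above the mean over all tested compounds plus 3 SD, which no compound reached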;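 further: 0% = integrase with antibodies and DMSO and 100% = antibodies without integrase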
IN-LEDGF confirm – LEDGF/p75-dependent HIV-1 integration inhibition, confirmation; AID 1053136; TR-FRET LEDGF/p75-dependent HIV-1 integration, biochemical; inhibition, % at 3.7 µM; shares compounds with LEDGF integ inh; 2,000 tested, 36% active
Active calls of the source: *; / = no result given. Unless noted, no stated cut-off is given here; in the data, active means inhibition above about 14%; inactive means the rest.

SMILES	MBD2 DNA inh	Rin1-Abl PPI inh	TDP2 inh	LEDGF integ inh	UHRF1 MBD2 ctr	TDP2 confirm	others
COc1ccccc1C(=O)COC(=O)c1nc(Cl)ccc1Cl	-2.5	-1.2	4.8	1.5	-0.8	/
CN(C(=O)COC(=O)/C=C/c1cccc([N+](=O)[O-])c1)C1CCS(=O)(=O)C1 (configuration not stated)	-7.2	-1.4	9.0	1.2	-1.3	/
O=C(O)c1cc(O)c2c(c1)[C@H]([C@H]1c3cc(C(=O)O)cc(O)c3C(=O)c3c(O[C@@H]4O[C@H](CO)[C@@H](O)[C@H](O)[C@H]4O)cccc31)c1cccc(OC3O[C@H](CO)[C@@H](O)[C@H](O)[C@H]3O)c1C2=O (some centres not stated)	33.0*	11.6	45.9*	81.6*	73.4*	51.1*	UHRF1 ctr MBD2=89.5*;MBD2 DBD conf=93.9*;IN multimer up=73.7*;TRFRET interf=-261.3;IN-LEDGF confirm=80.1*
Cc1ccc(CNC(=O)C2CCCC2)cc1	3.0	0.2	-2.4	-2.9	2.4	/
O=C(O)c1ccc(-n2c(-c3cc(-c4ccco4)[nH]n3)n[nH]c2=S)cc1	26.8*	1.3	11.6	53.4*	83.3*	/	UHRF1 ctr MBD2=72.7*;MBD2 DBD conf=23.1*;IN multimer up=10.4*;TRFRET interf=-52.3;IN-LEDGF confirm=42.2*
Cc1[nH]n(-c2ccccc2)c(=O)c1/C=N/N1C(=O)c2ccc3c4c(ccc(c24)C1=O)CC3	-8.1	-6.8	28.2*	1.6	-15.2	-9.3
O=Cc1cccc(OC(=O)/C=C/c2ccco2)c1	17.4*	0.1	7.1	15.7*	48.2*	/	UHRF1 ctr MBD2=48.1*;MBD2 DBD conf=24.6*;IN multimer up=11.1*;TRFRET interf=-40.0;IN-LEDGF confirm=35.6*
CCNc1nc(NC(C)C)nc(N(C#N)CC(=O)OC)n1	31.9*	-0.9	3.3	18.4*	63.0*	/	UHRF1 ctr MBD2=7.4;MBD2 DBD conf=3.8;IN multimer up=-0.8;TRFRET interf=4.3;IN-LEDGF confirm=1.7
COC(=O)c1cc(Br)c(=O)n(-c2nccs2)c1	2.6	-81.3	0.9	-0.8	-2.0	/
CC1CCCC(NC(=O)COC(=O)c2ccc([N+](=O)[O-])s2)C1C (configuration not stated)	1.6	3.6	31.8*	-3.0	0.7	36.8*
COC(=O)[C@]12C[C@H](CC(=O)N3CCSCC3)C(=O)N(Cc3cccc4ccccc34)C1=C[C@H](C(C)(C)C)O[C@@H]2C	1.8	/	-3.0	-0.7	4.7	/
O=C(Nc1ccc(F)cc1)OCc1cn(Cc2cc(F)ccc2F)nn1	-3.2	/	10.1	-3.8	3.1	/
O=C(/C=C/c1ccco1)NC(=S)Nc1cccc(C(=O)O)c1	16.6*	5.2	19.3	43.9*	70.2*	/	UHRF1 ctr MBD2=55.5*;MBD2 DBD conf=18.0*;IN multimer up=8.6;TRFRET interf=-43.0;IN-LEDGF confirm=15.6*
Cn1[nH]c(CSc2ccc(Cl)cc2)cc1=O	2.4	2.0	48.3*	5.7	2.0	3.0
COc1ccccc1-c1ccc(/C=C2\C=CC(=O)O2)o1	15.0*	0.6	6.5	43.9*	26.8*	/	UHRF1 ctr MBD2=7.7;MBD2 DBD conf=1.0;IN multimer up=1.8;TRFRET interf=-6.4;IN-LEDGF confirm=11.4
Cc1[nH][nH]c(=O)c1C(c1c(C)[nH][nH]c1=O)c1cn(C)c2ccccc12	-14.5	-1.1	48.7*	0.0	-0.9	20.7
O=C(Nc1ccc(Br)cc1)OCCCN1CCC2(CCCCC2)C1=O	-3.4	/	-0.8	-4.8	2.6	/
Cc1cc(C)cc(NC(=O)NC2CCN(S(=O)(=O)c3ccc(F)cc3)CC2)c1	-0.6	/	8.7	4.6	-0.8	/
COc1ccc(CCNC(=O)Cn2nc(-c3ccccc3)ccc2=O)cc1	-0.3	/	-2.2	-3.4	2.4	/
Cc1ccc(C(=O)NC2CCCCN(Cc3cccc(Cl)c3)C2=O)c(C)c1 (configuration not stated)	-4.6	/	-4.1	1.3	-2.0	/
COc1ccc(CC(=O)N2CCN(c3cccc(C)c3C)CC2)cc1	15.8*	-0.5	-5.1	-2.5	1.5	/	UHRF1 ctr MBD2=4.9;MBD2 DBD conf=3.5
COCCCNC(=O)C[C@H]1C(=O)N(Cc2ccc(OC)cc2)C2=CCCCC[C@@]21C(=O)OC	-1.7	/	-11.3	5.1	2.0	/
O=C(c1cc2ncc(CCCl)cn2n1)N1CCCCCC1	2.3	0.0	0.4	-5.4	1.6	/
O=C(O)c1cccc(-n2cccc2/C=C\[N+](=O)[O-])c1	17.1*	2.4	18.0	32.5*	58.0*	/	UHRF1 ctr MBD2=26.1*;MBD2 DBD conf=3.3;IN multimer up=3.0;TRFRET interf=-15.0;IN-LEDGF confirm=6.0
N#CC1=C(N)Oc2n[nH]c(-c3cccs3)c2C1c1ccoc1 (configuration not stated)	-2.3	0.5	6.7	4.8	-8.7	/
SMILES	MBD2 DNA inh	Rin1-Abl PPI inh	TDP2 inh	LEDGF integ inh	UHRF1 MBD2 ctr	TDP2 confirm	others
Cc1c(C)n(CCN(C)C)c2ccc(C(=O)OCCN(C)C)cc12	13.4*	0.0	7.0	0.6	15.4	/	UHRF1 ctr MBD2=23.5*;MBD2 DBD conf=11.4
O=C1C(=C(c2ccccc2)c2ccccc2)Nc2ccccc21	-5.7	-7.6	-7.0	-1.7	-5.6	/
CCN(C(=O)COC(=O)c1[nH]c(=O)[nH]c(=O)c1N)c1ccccc1	-3.2	-1.6	30.3*	-3.4	-6.6	0.0
CN(CCC#N)C(=O)COC(=O)c1c2c(nc3ccccc13)/C(=C\c1ccco1)CC2	20.1*	-0.7	1.4	49.7*	41.1*	/	UHRF1 ctr MBD2=34.6*;MBD2 DBD conf=28.9*;IN multimer up=20.7*;TRFRET interf=-104.1;IN-LEDGF confirm=70.0*
COc1cccc(-n2cc(CN(C)C(=O)C3CCC(=O)N(C4CC4)C3)cn2)c1 (configuration not stated)	-1.0	3.4	-3.6	-1.1	-1.1	/
COc1ccccc1/C=c1\sc2nc(-c3ccccc3OC)nn2c1=O	2.5	-1.9	5.9	4.3	-2.6	/
O=S1(=O)c2ccc(Br)cc2OC[C@@H](Cc2ccccc2)N1Cc1cn(CC2CCCCC2)nn1	-0.6	/	-14.8	3.0	2.5	/
CCc1nnc(NC(=O)CSc2nnc(CNC(=O)c3ccccc3)o2)s1	21.8*	2.4	-4.5	-0.8	0.7	/	UHRF1 ctr MBD2=8.8;MBD2 DBD conf=3.6
CC[C@H](C)[C@H](NC(N)=O)C(=O)NCCc1ccc(OC)c(OC)c1	1.6	-0.1	24.7*	-1.4	-0.3	11.1
c1ccc(Oc2ccccn2)cc1	-7.0	-1.0	-6.2	2.0	-1.4	/
CC(C)N1CCCCC(NC(=O)COCc2ccccc2)C1=O (configuration not stated)	5.7	/	14.0	-2.1	-1.1	/
COC(=O)[C@]12C[C@H](CC(=O)NCC34CC5CC(CC(C5)C3)C4)C(=O)N(Cc3cccc4ccccc34)C1=C[C@H](COCc1ccccc1)O[C@@H]2C	2.4	/	-1.1	0.7	-0.2	/
COc1ccccc1NS(=O)(=O)/C=C/c1ccccc1	13.8*	-3.2	-1.9	-3.4	4.1	/	UHRF1 ctr MBD2=5.8;MBD2 DBD conf=3.8
